{
  "source": "ChEMBL document CHEMBL4184290",
  "about": "“Design, synthesis, and discovery of 5-((1,3-diphenyl-1H-pyrazol-4-yl)methylene)pyrimidine-2,4,6(1H,3H,5H)-triones and related derivatives as novel inhibitors of mPGES-1” (Bioorg Med Chem Lett, 2018)",
  "key": {"[1]": {"target": "T1, Prostaglandin E synthase (Homo sapiens) (UniProt O14684)", "T1 sequence (whole entry)": "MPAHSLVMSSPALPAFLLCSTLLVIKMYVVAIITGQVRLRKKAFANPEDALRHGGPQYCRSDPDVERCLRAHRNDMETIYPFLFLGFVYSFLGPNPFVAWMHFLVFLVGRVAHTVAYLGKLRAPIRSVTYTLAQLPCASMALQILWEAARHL", "test": "Inhibition of human mPGES1 expressed in 293 cell microsomes at 10 uM preincubated for 15 mins followed by PGH2 substrate addition measured after 3 secs by enzyme immunoassay relative to control", "method_in_brief": "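Single-point screen at 10 μM against human mPGES-1, reported as % inhibition. Only compounds reaching the ≥70% cutoff went on to IC50 determination. Data are means ± SD from triplicate determinations.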"}, "Prostaglandin E synthase": {"target": "T2, Prostaglandin E synthase (Homo sapiens, UniProt O14684)", "T2 sequence (O14684 whole entry)": "T1 sequence (whole entry)", "test": "Inhibition of human mPGES1 expressed in 293 cell microsomes preincubated for 15 mins followed by PGH2 substrate addition measured after 3 secs by enzyme immunoassay", "method_in_brief": "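Compounds were first screened against human mPGES-1 at 10 μM, and IC50 values were determined only for those giving ≥70% inhibition. Protein preparation and assay followed earlier reports. Values are means ± SD of single determinations run in triplicate.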"}, "COX1/COX2": {"tested_on": "COX1/COX2", "test": "Inhibition of ovine COX1/human COX2 assessed as reduction in PGF2alpha production at 100 uM preincubated for 10 mins followed by arachidonic acid substrate addition measured after 2 mins by colorimetric assay relative to control", "details": "sheep (COX1) / human (COX2), ovine COX1/human COX2 enzyme, probe arachidonic acid"}},
  "note": "pIC50: −log10 of the molar value.",
  "data": [
    {"compound": "CCCCOc1ccc(-c2nn(-c3ccc(Cl)cc3)cc2C=C2C(=O)NC(=O)NC2=O)cc1", "values": [
      {"measurement": "inhibition", "setting": "[1]", "value": "> 70", "unit": "%"}
    ]},
    {"compound": "O=C1NC(=O)C(=Cc2cn(-c3ccc(Cl)cc3)nc2-c2ccccc2)C(=O)N1", "values": [
      {"measurement": "inhibition", "setting": "[1]", "value": "> 70", "unit": "%"},
      {"measurement": "pIC50", "setting": "Prostaglandin E synthase", "value": 6.47}
    ]},
    {"compound": "CCOc1ccc(-c2nn(-c3ccc(Cl)cc3)cc2C=C2C(=O)NC(=S)NC2=O)cc1", "values": [
      {"measurement": "inhibition", "setting": "[1]", "value": "> 70", "unit": "%"},
      {"measurement": "inhibition at 2 min, 100 µM", "setting": "COX1/COX2", "value": 1, "unit": "%"}
    ]},
    {"compound": "CCCCCCCCOc1ccc(-c2nn(-c3ccc(Cl)cc3)cc2C=C2C(=O)NC(=S)NC2=O)cc1", "values": [
      {"measurement": "inhibition", "setting": "[1]", "value": "> 70", "unit": "%"},
      {"measurement": "inhibition at 2 min, 100 µM", "setting": "COX1/COX2", "value": 0, "unit": "%"}
    ]},
    {"compound": "CCCCCCOc1ccc(-c2nn(-c3ccc(Cl)cc3)cc2C=C(C#N)C#N)cc1", "values": [
      {"measurement": "inhibition", "setting": "[1]", "value": 64, "unit": "%"}
    ]},
    {"compound": "O=C1NC(=O)C(=Cc2cn(-c3ccc(Cl)cc3)nc2-c2ccc(OCc3ccccc3)cc2)C(=O)N1", "values": [
      {"measurement": "inhibition", "setting": "[1]", "value": "> 70", "unit": "%"},
      {"measurement": "pIC50", "setting": "Prostaglandin E synthase", "value": 6.22}
    ]},
    {"compound": "CCOc1ccc(-c2nn(-c3ccc(Cl)cc3)cc2/C=C2/SC(=O)NC2=O)cc1", "values": [
      {"measurement": "inhibition", "setting": "[1]", "value": "> 70", "unit": "%"},
      {"measurement": "pIC50", "setting": "Prostaglandin E synthase", "value": 5.80}
    ]},
    {"compound": "O=C1NC(=S)NC(=O)C1=Cc1cn(-c2ccc(Cl)cc2)nc1-c1ccccc1", "values": [
      {"measurement": "inhibition", "setting": "[1]", "value": "> 70", "unit": "%"},
      {"measurement": "pIC50", "setting": "Prostaglandin E synthase", "value": 6.25}
    ]},
    {"compound": "CCCCCCCCCCOc1ccc(-c2nn(-c3ccc(Cl)cc3)cc2C=C2C(=O)NC(=S)NC2=O)cc1", "values": [
      {"measurement": "inhibition", "setting": "[1]", "value": "> 70", "unit": "%"},
      {"measurement": "inhibition at 2 min, 100 µM", "setting": "COX1/COX2", "value": 11, "unit": "%"}
    ]},
    {"compound": "CCOc1ccc(-c2nn(-c3ccc(Cl)cc3)cc2/C=C(\\C#N)C(N)=O)cc1", "values": [
      {"measurement": "inhibition", "setting": "[1]", "value": 32, "unit": "%"}
    ]},
    {"compound": "CCCCCCOc1ccc(-c2nn(-c3ccc(Cl)cc3)cc2/C=C2/SC(=S)NC2=O)cc1", "values": [
      {"measurement": "inhibition", "setting": "[1]", "value": "> 70", "unit": "%"},
      {"measurement": "pIC50", "setting": "Prostaglandin E synthase", "value": 5.76}
    ]},
    {"compound": "CCCCCCOc1ccc(-c2nn(-c3ccc(Cl)cc3)cc2/C=C(\\C#N)C(N)=O)cc1", "values": [
      {"measurement": "inhibition", "setting": "[1]", "value": 14, "unit": "%"}
    ]},
    {"compound": "CCOc1ccc(-c2nn(-c3ccc(Cl)cc3)cc2/C=C2/SC(=O)N(CC(=O)O)C2=O)cc1", "values": [
      {"measurement": "inhibition", "setting": "[1]", "value": "> 70", "unit": "%"},
      {"measurement": "inhibition at 2 min, 100 µM", "setting": "COX1/COX2", "value": 6.8, "unit": "%"},
      {"measurement": "pIC50", "setting": "Prostaglandin E synthase", "value": 7.39}
    ]},
    {"compound": "CCCCCCCCOc1ccc(-c2nn(-c3ccc(Cl)cc3)cc2C=C2C(=O)NC(=O)NC2=O)cc1", "values": [
      {"measurement": "inhibition", "setting": "[1]", "value": "> 70", "unit": "%"}
    ]},
    {"compound": "CCCCCCOc1ccc(-c2nn(-c3ccc(Cl)cc3)cc2/C=C2/SC(=O)N(CC(=O)O)C2=O)cc1", "values": [
      {"measurement": "inhibition", "setting": "[1]", "value": "> 70", "unit": "%"},
      {"measurement": "inhibition at 2 min, 100 µM", "setting": "COX1/COX2", "value": 1.2, "unit": "%"},
      {"measurement": "pIC50", "setting": "Prostaglandin E synthase", "value": 7.44}
    ]},
    {"compound": "CCOc1ccc(-c2nn(-c3ccc(Cl)cc3)cc2/C=C(\\C#N)C(=O)O)cc1", "values": [
      {"measurement": "inhibition", "setting": "[1]", "value": "> 70", "unit": "%"},
      {"measurement": "pIC50", "setting": "Prostaglandin E synthase", "value": 6.55}
    ]},
    {"compound": "CCCCCCCCCCOc1ccc(-c2nn(-c3ccc(Cl)cc3)cc2C=C2C(=O)NC(=O)NC2=O)cc1", "values": [
      {"measurement": "inhibition", "setting": "[1]", "value": "> 70", "unit": "%"}
    ]},
    {"compound": "CCOc1ccc(-c2nn(-c3ccc(Cl)cc3)cc2C=C2C(=O)NC(=O)NC2=O)cc1", "values": [
      {"measurement": "inhibition", "setting": "[1]", "value": "> 70", "unit": "%"}
    ]},
    {"compound": "CCCCCCOc1ccc(-c2nn(-c3ccc(Cl)cc3)cc2/C=C(\\C#N)C(=O)O)cc1", "values": [
      {"measurement": "inhibition", "setting": "[1]", "value": "> 70", "unit": "%"},
      {"measurement": "inhibition at 2 min, 100 µM", "setting": "COX1/COX2", "value": 19, "unit": "%"},
      {"measurement": "pIC50", "setting": "Prostaglandin E synthase", "value": 7.08}
    ]},
    {"compound": "O=C1NC(=S)NC(=O)C1=Cc1cn(-c2ccc(Cl)cc2)nc1-c1ccc(OCc2ccccc2)cc1", "values": [
      {"measurement": "inhibition", "setting": "[1]", "value": "> 70", "unit": "%"},
      {"measurement": "pIC50", "setting": "Prostaglandin E synthase", "value": 6.10}
    ]},
    {"compound": "CCOc1ccc(-c2nn(-c3ccc(Cl)cc3)cc2C=C(C#N)C#N)cc1", "values": [
      {"measurement": "inhibition", "setting": "[1]", "value": 51, "unit": "%"}
    ]},
    {"compound": "CCCCCCOc1ccc(-c2nn(-c3ccc(Cl)cc3)cc2C=C2C(=O)NC(=S)NC2=O)cc1", "values": [
      {"measurement": "inhibition", "setting": "[1]", "value": "> 70", "unit": "%"},
      {"measurement": "inhibition at 2 min, 100 µM", "setting": "COX1/COX2", "value": 0.7, "unit": "%"}
    ]},
    {"compound": "CCCCOc1ccc(-c2nn(-c3ccccc3)cc2C=C2C(=O)NC(=S)NC2=O)cc1", "values": [
      {"measurement": "inhibition", "setting": "[1]", "value": "> 70", "unit": "%"},
      {"measurement": "inhibition at 2 min, 100 µM", "setting": "COX1/COX2", "value": 16, "unit": "%"}
    ]},
    {"compound": "CCCCCCOc1ccc(-c2nn(-c3ccc(Cl)cc3)cc2/C=C2/SC(=O)NC2=O)cc1", "values": [
      {"measurement": "inhibition", "setting": "[1]", "value": "> 70", "unit": "%"},
      {"measurement": "pIC50", "setting": "Prostaglandin E synthase", "value": 5.86}
    ]},
    {"compound": "CCCCOc1ccc(-c2nn(-c3ccc(Cl)cc3)cc2C=C2C(=O)NC(=S)NC2=O)cc1", "values": [
      {"measurement": "inhibition", "setting": "[1]", "value": "> 70", "unit": "%"},
      {"measurement": "inhibition at 2 min, 100 µM", "setting": "COX1/COX2", "value": 4.4, "unit": "%"}
    ]},
    {"compound": "CCOc1ccc(-c2nn(-c3ccc(Cl)cc3)cc2/C=C2/SC(=S)NC2=O)cc1", "values": [
      {"measurement": "inhibition", "setting": "[1]", "value": "> 70", "unit": "%"},
      {"measurement": "pIC50", "setting": "Prostaglandin E synthase", "value": 5.98}
    ]},
    {"compound": "CCCCCCOc1ccc(-c2nn(-c3ccc(Cl)cc3)cc2C=C2C(=O)NC(=O)NC2=O)cc1", "values": [
      {"measurement": "inhibition", "setting": "[1]", "value": "> 70", "unit": "%"}
    ]},
    {"compound": "CCCCOc1ccc(-c2nn(-c3ccccc3)cc2C=C2C(=O)NC(=O)NC2=O)cc1", "values": [
      {"measurement": "inhibition", "setting": "[1]", "value": "> 70", "unit": "%"}
    ]}
  ]
}
